Values after ≈ are worked out from the molar mass of the structure shown. Active and inactive are the calls of the source. The calls are words filed in the database; no cut-off is given here.
Columns and labels:
Aspergillus niger = assay: Antifungal activity against Aspergillus niger ATCC 16404 at 16.5 uM after 48 hrs by CLSI method; type: functional, organism-based
Aspergillus fumigatus [1] = assay: Antifungal activity against Aspergillus fumigatus ATCC 90906 at 16.5 uM after 48 hrs by CLSI method; type: functional, organism-based
Aspergillus fumigatus [2] = assay: Antifungal activity against Aspergillus fumigatus ATCC 90906 after 48 h by CLSI method; settings: ATCC 90906, 48 h
Pichia kudriavzevii = assay: Antifungal activity against Candida krusei ATCC 6258 after 48 hrs by CLSI method; type: functional, organism-based; settings: ATCC 6258, 48 h
Summary of the method: (§1)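 Candida inocula came from 24–72-h SD agar colonies suspended in saline. They were diluted by OD630 standard curve into RPMI 1640 (0.2% dextrose, 0.03% glutamine, 0.165 M MOPS, pH 7.0) to 1.5 × 10³ CFU/ml. Compounds were run as 11 twofold dilutions in 20% DMSO-saline, in duplicate, at 35°C for 48 h, with OD530 read before and after. Percent growth at the top concentration, IC50, MIC, and MFC (SD agar plating) were derived.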

Candida albicans [3] = assay: Antifungal activity against Fluconazole resistant Candida albicans clinical isolate 17 after 48 hrs by CLSI method; type: functional, organism-based
Summary of the method: (§2)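 CLSI broth microdilution. Colonies from 24–72 h SD agar suspended in saline and sized by OD630 standard curve. Inoculum 1.5 × 10³ CFU/ml (final) in RPMI 1640 (0.2% dextrose, 0.03% glutamine, 0.165 M MOPS, pH 7.0). Twofold dilutions (11 levels) from 20% DMSO-saline, in duplicate. 35°C for 48 h, OD530 read before and after. IC50 fitted from % growth. MIC: no detectable growth. MFC: subculture onto SD agar.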

Nakaseomyces glabratus = assay: Antifungal activity against Candida glabrata ATCC 90030 after 48 hrs by CLSI methodCandida glabrata; type: functional, organism-based; settings: ATCC 90030, 48 h; summary of the method: as §1
[4] = tested on: Trichophyton mentagrophytes; assay: Antifungal activity against Trichophyton mentagrophytes ATCC 9533 at 16.5 uM after 5 days by CLSI method; type: functional, organism-based
Cryptococcus neoformans [5] = assay: Antifungal activity against Cryptococcus neoformans ATCC 66031 after 72 hrs by CLSI method; type: functional, organism-based; settings: ATCC 66031, 72 h
Summary of the method: (§3)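 SD broth replaced RPMI because growth in RPMI was poor; other CLSI conditions were kept. Inoculum was 1.5 × 10³ CFU/ml from colonies on SD agar, checked by plating. Twofold serial dilutions (11 concentrations) in 20% DMSO-saline were tested in duplicate. OD530 was read before and after incubation at 35°C for 72 h. Percent growth gave IC50; the MIC is the lowest concentration with no detectable growth.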

Candida tropicalis = assay: Antifungal activity against Candida tropicalis ATCC 750 after 48 hrs by CLSI method; type: functional, organism-based; settings: ATCC 750, 48 h
Summary of the method: (§4)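 Yeast suspensions made from 3-5 colonies off 24-72 h SD agar plates in saline. They were diluted by OD630 standard curve in RPMI 1640 (0.2% dextrose, 0.03% glutamine, 0.165 M MOPS, pH 7.0) to 1.5 × 10³ CFU/ml. Twofold dilutions (11 concentrations, 20% DMSO-saline) run in duplicate. OD530 read before and after 35°C, 48 h. Line values are top test concentrations; no-growth endpoints give MIC/MFC.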

Aspergillus fumigatus [6] = assay: Antifungal activity against Aspergillus fumigatus ATCC 204305 at 16.5 uM after 48 hrs by CLSI method; type: functional, organism-based
Candida albicans [7] = assay: Antifungal activity against Candida albicans ATCC 200955 after 48 hrs by CLSI method; type: functional, organism-based; settings: ATCC 200955, 48 h; summary of the method: as §2
Cryptococcus neoformans [8] = assay: Antifungal activity against Cryptococcus neoformans ATCC 90113 after 72 hrs by CLSI method; type: functional, organism-based; settings: ATCC 90113, 72 h; summary of the method: as §3
Candida albicans [9] = assay: Antifungal activity against Candida albicans ATCC 14053 after 48 hrs by CLSI method; type: functional, organism-based; settings: ATCC 14053, 48 h; summary of the method: as §2
Trichophyton rubrum [10] = assay: Antifungal activity against Trichophyton rubrum ATCC MYA-4438 at 16.5 uM after 5 days by CLSI method; type: functional, organism-based
Candida parapsilosis [11] = assay: Antifungal activity against Candida parapsilosis ATCC 22019 at 16.5 uM after 48 hrs by CLSI method; type: functional, organism-based; summary of the method: as §4
Trichophyton rubrum [12] = assay: Antifungal activity against Trichophyton rubrum ATCC 10218 at 16.5 uM after 5 days by CLSI method; type: functional, organism-based
[13] = tested on: Trichophyton mentagrophytes; assay: Antifungal activity against Trichophyton mentagrophytes ATCC MYA-4439 by CLSI method; type: functional, organism-based
Summary of the method: (§5)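 Growth scraped from 1- to 6-week-old potato dextrose slants and filtered through Miracloth. Diluted in 5% Alamar blue-RPMI 1640 (MOPS pH 7.0) to 2.7 × 10⁴ CFU/ml. Eleven twofold dilutions in duplicate. Fluorescence at 544 nm excitation/590 nm emission read before and after 35°C, 5 days. IC50 fitted from percent growth. MIC taken as no detectable growth; MFC from clear or blue wells plated on PD agar.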

Candida albicans [14] = assay: Antifungal activity against Fluconazole resistant Candida albicans clinical isolate 1 after 48 hrs by CLSI method; type: functional, organism-based; summary of the method: as §2
Trichophyton rubrum [15] = assay: Antifungal activity against Trichophyton rubrum ATCC MYA-4438 by CLSI method; type: functional, organism-based; summary of the method: as §5
Aspergillus flavus = assay: Antifungal activity against Aspergillus flavus ATCC 204304 at 16.5 uM after 48 hrs by CLSI method; type: functional, organism-based
Candida parapsilosis [16] = assay: Antifungal activity against Candida parapsilosis ATCC 22019 after 48 hrs by CLSI method; type: functional, organism-based; settings: Lodderomyces parapsilosis, ATCC 22019, 48 h; summary of the method: as §4
Candida albicans [17] = assay: Antifungal activity against Candida albicans ATCC 32354 after 48 hrs by CLSI method; type: functional, organism-based; settings: ATCC 32354, 48 h; summary of the method: as §2
[18] = tested on: Trichophyton mentagrophytes; assay: Antifungal activity against Trichophyton mentagrophytes ATCC 9533 by CLSI method; type: functional, organism-based; summary of the method: as §5
Candida albicans [19] = assay: Antifungal activity against Candida albicans ATCC 60193 after 48 hrs by CLSI method; type: functional, organism-based; settings: ATCC 60193, 48 h; summary of the method: as §2
[20] = tested on: Trichophyton mentagrophytes; assay: Antifungal activity against Trichophyton mentagrophytes ATCC MYA-4439 at 16.5 uM after 5 days by CLSI method; type: functional, organism-based
Candida albicans [21] = assay: Antifungal activity against Candida albicans ATCC 90028 after 48 hrs by CLSI method; type: functional, organism-based; settings: ATCC 90028, 48 h; summary of the method: as §2

## CC[C@H](C)C[C@H](C)CCCCCCCCC(=O)N[C@H]1C[C@@H](O)[C@@H](NCCN)NC(=O)[C@@H]2[C@@H](O)CCN2C(=O)[C@H]([C@H](O)CCN)NC(=O)[C@H]([C@H](O)[C@@H](O)c2ccc(O)cc2)NC(=O)[C@@H]2C[C@@H](O)CN2C(=O)[C@H]([C@@H](C)O)NC1=O [CASPOFUNGIN]
Aspergillus niger
  Activity: inactive
Aspergillus fumigatus [1]
  Activity: inactive
Aspergillus fumigatus [2]
  IC50: 200 nM
  MIC: 16.5 µM (≈ 18 µg/mL)
Pichia kudriavzevii
  IC50: 100 nM
  MFC: 1 µM (≈ 1.09 µg/mL)
  MIC: 0.4 µM (≈ 0.437 µg/mL)
Candida albicans [3]
  IC50: 40 nM
  MFC: 0.26 µM (≈ 0.284 µg/mL)
  MIC: 0.13 µM (≈ 0.142 µg/mL)
Nakaseomyces glabratus
  IC50: 50 nM
  MFC: 0.26 µM (≈ 0.284 µg/mL)
  MIC: 0.13 µM (≈ 0.142 µg/mL)
[4]
  Activity: inactive
Cryptococcus neoformans [5]
  IC50: 100 nM
  MFC: 1 µM (≈ 1.09 µg/mL)
  MIC: 0.5 µM (≈ 0.547 µg/mL)
Candida tropicalis
  IC50: 60 nM
  MFC: 0.26 µM (≈ 0.284 µg/mL)
  MIC: 0.1 µM (≈ 0.109 µg/mL)
Aspergillus fumigatus [6]
  Activity: inactive
Candida albicans [7]
  IC50: 50 nM
  MFC: 0.13 µM (≈ 0.142 µg/mL)
  MIC: 0.13 µM (≈ 0.142 µg/mL)
Cryptococcus neoformans [8]
  IC50: 400 nM
  MFC: 2.1 µM (≈ 2.3 µg/mL)
  MIC: 1 µM (≈ 1.09 µg/mL)
Candida albicans [9]
  IC50: 50 nM
  MFC: 0.26 µM (≈ 0.284 µg/mL)
  MIC: 0.1 µM (≈ 0.109 µg/mL)
Trichophyton rubrum [10]
  Activity: inactive
Candida parapsilosis [11]
  Activity: inactive
Trichophyton rubrum [12]
  Activity: inactive
[13]
  IC50: 200 nM
Candida albicans [14]
  IC50: 50 nM
  MFC: 0.26 µM (≈ 0.284 µg/mL)
  MIC: 0.1 µM (≈ 0.109 µg/mL)
Trichophyton rubrum [15]
  IC50: 60 nM
  MIC: 0.1 µM (≈ 0.109 µg/mL)
Aspergillus flavus
  Activity: inactive
Candida parapsilosis [16]
  IC50: 200 nM
  MIC: 0.5 µM (≈ 0.547 µg/mL)
Candida albicans [17]
  IC50: 70 nM
  MFC: 1.03 µM (≈ 1.13 µg/mL)
  MIC: 0.13 µM (≈ 0.142 µg/mL)
[18]
  IC50: 300 nM
Candida albicans [19]
  IC50: 30 nM
  MFC: 0.52 µM (≈ 0.569 µg/mL)
  MIC: 0.1 µM (≈ 0.109 µg/mL)
[20]
  Activity: inactive
Candida albicans [21]
  IC50: 60 nM
  MFC: 0.26 µM (≈ 0.284 µg/mL)
  MIC: 0.19 µM (≈ 0.208 µg/mL)
